Results taken from ChEMBL document CHEMBL1152424, “Syntheses and biological evaluations of carbosilane dendrimers uniformly functionalized with sialyl alpha(2-->3) lactose moieties as inhibitors for human influenza viruses” (Bioorg Med Chem, 2009).
pIC50: −log10 of the molar value.

Columns and labels:
Influenza A virus [1] = assay: Antiviral activity against human influenza virus A/Memphis/1/71(H3N2) infected in chicken erythrocyte assessed as inhibition of hemagglutination after 1 hr; format: functional, organism-based, Influenza A virus (A/Memphis/1/1971(H3N2))
In short: (§1)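 Twofold serial dilutions of inhibitor in PBS pH 6.5 with 0.01% gelatin, mixed with virus (2^2 HA units) for 1 h at 4 °C. Then 0.5% (v/v) chicken erythrocytes added, 1 h at 4 °C. Titer is the maximum dilution giving complete inhibition of hemagglutination. Concentrations are expressed per sialyl lactose unit. Virus was egg-grown and purified.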

H3N2 subtype = assay: Antiviral activity against human influenza virus A/Aichi/2/1968(H3N2) infected in chicken erythrocyte assessed as inhibition of hemagglutination after 1 hr; format: functional, organism-based; in short: as §1
Influenza A virus [2] = assay: Antiviral activity against human influenza virus A/PR/8/38(H1N1) infected in chicken erythrocyte assessed as inhibition of hemagglutination after 1 hr; format: functional, organism-based; settings: A/Puerto Rico/8/1934(H1N1); in short: as §1
Influenza A virus [3] = assay: Antiviral activity against human influenza virus A/PR/8/38(H1N1) infected in MDCK cells assessed as neutralization of viral infection after 20 hrs by colorimetric assay; format: functional, organism-based; settings: A/Puerto Rico/8/1934(H1N1)
Influenza A virus [4] = assay: Antiviral activity against human influenza virus A/PR/8/38(H1N1) infected in guinea pig erythrocyte assessed as inhibition of hemolysis; format: functional, organism-based; settings: A/Puerto Rico/8/1934(H1N1)
In short: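 Virus (2^8 HAU) preincubated 1 h at 4 °C with inhibitor in PBS. Then 2.5% (v/v) guinea pig erythrocytes added, 30 min at 4 °C. Cells pelleted, resuspended in 20 mM acetate-buffered saline pH 5.0, 30 min at 37 °C. Hemoglobin released read at A550 against 0.1% Triton X-100 as 100% hemolysis. IC50 expressed per sialyl lactose unit.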

| SMILES | pIC50 (Influenza A virus [1]) | pIC50 (H3N2 subtype) | pIC50 (Influenza A virus [2]) | pIC50 (Influenza A virus [3]) | pIC50 (Influenza A virus [4]) |
| --- | --- | --- | --- | --- | --- |
| N[C@H]1[C@H]([C@H](O)[C@H](O)CO)O[C@@](O[C@H]2[C@@H](O)[C@@H](CO)O[C@@H](O[C@H]3[C@H](O)[C@@H](O)[C@H](OCCCCCSCCCCCC(=O)NCCC[Si](CCCNC(=O)CCCCCSCCCCCO[C@@H]4O[C@H](CO)[C@@H](O[C@@H]5O[C@H](CO)[C@H](O)[C@H](O[C@]6(C(=O)O)C[C@H](O)[C@@H](N)[C@H]([C@H](O)[C@H](O)CO)O6)[C@H]5O)[C@H](O)[C@H]4O)(CCCNC(=O)CCCCCSCCCCCO[C@@H]4O[C@H](CO)[C@@H](O[C@@H]5O[C@H](CO)[C@H](O)[C@H](O[C@]6(C(=O)O)C[C@H](O)[C@@H](N)[C@H]([C@H](O)[C@H](O)CO)O6)[C@H]5O)[C@H](O)[C@H]4O)CCCNC(=O)CCCCCSCCCCCO[C@@H]4O[C@H](CO)[C@@H](O[C@@H]5O[C@H](CO)[C@H](O)[C@H](O[C@]6(C(=O)O)C[C@H](O)[C@@H](N)[C@H]([C@H](O)[C@H](O)CO)O6)[C@H]5O)[C@H](O)[C@H]4O)O[C@@H]3CO)[C@@H]2O)(C(=O)O)C[C@@H]1O | 3.60 | 5.40 | 4.80 | 4.80 | 4.20 |
| N[C@H]1[C@H]([C@H](O)[C@H](O)CO)O[C@@](O[C@H]2[C@@H](O)[C@@H](CO)O[C@@H](O[C@H]3[C@H](O)[C@@H](O)[C@H](OCCCCCSCCC[Si](CCCSCCCCCO[C@@H]4O[C@H](CO)[C@@H](O[C@@H]5O[C@H](CO)[C@H](O)[C@H](O[C@]6(C(=O)O)C[C@H](O)[C@@H](N)[C@H]([C@H](O)[C@H](O)CO)O6)[C@H]5O)[C@H](O)[C@H]4O)(CCCSCCCCCO[C@@H]4O[C@H](CO)[C@@H](O[C@@H]5O[C@H](CO)[C@H](O)[C@H](O[C@]6(C(=O)O)C[C@H](O)[C@@H](N)[C@H]([C@H](O)[C@H](O)CO)O6)[C@H]5O)[C@H](O)[C@H]4O)CCCSCCCCCO[C@@H]4O[C@H](CO)[C@@H](O[C@@H]5O[C@H](CO)[C@H](O)[C@H](O[C@]6(C(=O)O)C[C@H](O)[C@@H](N)[C@H]([C@H](O)[C@H](O)CO)O6)[C@H]5O)[C@H](O)[C@H]4O)O[C@@H]3CO)[C@@H]2O)(C(=O)O)C[C@@H]1O | 3.60 | 4.49 | 4.19 | 4.49 | 3.90 |
| C[Si](C)(CCC[Si](CCCSCCCCCO[C@@H]1O[C@H](CO)[C@@H](O[C@@H]2O[C@H](CO)[C@H](O)[C@H](O[C@]3(C(=O)O)C[C@H](O)[C@@H](N)[C@H]([C@H](O)[C@H](O)CO)O3)[C@H]2O)[C@H](O)[C@H]1O)(CCCSCCCCCO[C@@H]1O[C@H](CO)[C@@H](O[C@@H]2O[C@H](CO)[C@H](O)[C@H](O[C@]3(C(=O)O)C[C@H](O)[C@@H](N)[C@H]([C@H](O)[C@H](O)CO)O3)[C@H]2O)[C@H](O)[C@H]1O)CCCSCCCCCO[C@@H]1O[C@H](CO)[C@@H](O[C@@H]2O[C@H](CO)[C@H](O)[C@H](O[C@]3(C(=O)O)C[C@H](O)[C@@H](N)[C@H]([C@H](O)[C@H](O)CO)O3)[C@H]2O)[C@H](O)[C@H]1O)CCC[Si](CCCSCCCCCO[C@@H]1O[C@H](CO)[C@@H](O[C@@H]2O[C@H](CO)[C@H](O)[C@H](O[C@]3(C(=O)O)C[C@H](O)[C@@H](N)[C@H]([C@H](O)[C@H](O)CO)O3)[C@H]2O)[C@H](O)[C@H]1O)(CCCSCCCCCO[C@@H]1O[C@H](CO)[C@@H](O[C@@H]2O[C@H](CO)[C@H](O)[C@H](O[C@]3(C(=O)O)C[C@H](O)[C@@H](N)[C@H]([C@H](O)[C@H](O)CO)O3)[C@H]2O)[C@H](O)[C@H]1O)CCCSCCCCCO[C@@H]1O[C@H](CO)[C@@H](O[C@@H]2O[C@H](CO)[C@H](O)[C@H](O[C@]3(C(=O)O)C[C@H](O)[C@@H](N)[C@H]([C@H](O)[C@H](O)CO)O3)[C@H]2O)[C@H](O)[C@H]1O | 3.60 | 4.49 | 4.49 | 5.11 | 4.49 |
| N[C@H]1[C@H]([C@H](O)[C@H](O)CO)O[C@@](O[C@H]2[C@@H](O)[C@@H](CO)O[C@@H](O[C@H]3[C@H](O)[C@@H](O)[C@H](OCCCCCSCCCCCC(=O)NCCC[Si](CCCNC(=O)CCCCCSCCCCCO[C@@H]4O[C@H](CO)[C@@H](O[C@@H]5O[C@H](CO)[C@H](O)[C@H](O[C@]6(C(=O)O)C[C@H](O)[C@@H](N)[C@H]([C@H](O)[C@H](O)CO)O6)[C@H]5O)[C@H](O)[C@H]4O)(CCCNC(=O)CCCCCSCCCCCO[C@@H]4O[C@H](CO)[C@@H](O[C@@H]5O[C@H](CO)[C@H](O)[C@H](O[C@]6(C(=O)O)C[C@H](O)[C@@H](N)[C@H]([C@H](O)[C@H](O)CO)O6)[C@H]5O)[C@H](O)[C@H]4O)c4ccccc4)O[C@@H]3CO)[C@@H]2O)(C(=O)O)C[C@@H]1O | 3.60 | 5.10 | 4.80 | 4.60 | 4.20 |
| C[Si](C)(CCC[Si](CCCNC(=O)CCCCCSCCCCCO[C@@H]1O[C@H](CO)[C@@H](O[C@@H]2O[C@H](CO)[C@H](O)[C@H](O[C@]3(C(=O)O)C[C@H](O)[C@@H](N)[C@H]([C@H](O)[C@H](O)CO)O3)[C@H]2O)[C@H](O)[C@H]1O)(CCCNC(=O)CCCCCSCCCCCO[C@@H]1O[C@H](CO)[C@@H](O[C@@H]2O[C@H](CO)[C@H](O)[C@H](O[C@]3(C(=O)O)C[C@H](O)[C@@H](N)[C@H]([C@H](O)[C@H](O)CO)O3)[C@H]2O)[C@H](O)[C@H]1O)CCCNC(=O)CCCCCSCCCCCO[C@@H]1O[C@H](CO)[C@@H](O[C@@H]2O[C@H](CO)[C@H](O)[C@H](O[C@]3(C(=O)O)C[C@H](O)[C@@H](N)[C@H]([C@H](O)[C@H](O)CO)O3)[C@H]2O)[C@H](O)[C@H]1O)CCC[Si](CCCNC(=O)CCCCCSCCCCCO[C@@H]1O[C@H](CO)[C@@H](O[C@@H]2O[C@H](CO)[C@H](O)[C@H](O[C@]3(C(=O)O)C[C@H](O)[C@@H](N)[C@H]([C@H](O)[C@H](O)CO)O3)[C@H]2O)[C@H](O)[C@H]1O)(CCCNC(=O)CCCCCSCCCCCO[C@@H]1O[C@H](CO)[C@@H](O[C@@H]2O[C@H](CO)[C@H](O)[C@H](O[C@]3(C(=O)O)C[C@H](O)[C@@H](N)[C@H]([C@H](O)[C@H](O)CO)O3)[C@H]2O)[C@H](O)[C@H]1O)CCCNC(=O)CCCCCSCCCCCO[C@@H]1O[C@H](CO)[C@@H](O[C@@H]2O[C@H](CO)[C@H](O)[C@H](O[C@]3(C(=O)O)C[C@H](O)[C@@H](N)[C@H]([C@H](O)[C@H](O)CO)O3)[C@H]2O)[C@H](O)[C@H]1O | 3.60 | 5.40 | 5.10 | 5.25 | 4.49 |
| N[C@H]1[C@H]([C@H](O)[C@H](O)CO)O[C@@](O[C@H]2[C@@H](O)[C@@H](CO)O[C@@H](O[C@H]3[C@H](O)[C@@H](O)[C@H](OCCCCCSCCC[Si](CCCSCCCCCO[C@@H]4O[C@H](CO)[C@@H](O[C@@H]5O[C@H](CO)[C@H](O)[C@H](O[C@]6(C(=O)O)C[C@H](O)[C@@H](N)[C@H]([C@H](O)[C@H](O)CO)O6)[C@H]5O)[C@H](O)[C@H]4O)(CCCSCCCCCO[C@@H]4O[C@H](CO)[C@@H](O[C@@H]5O[C@H](CO)[C@H](O)[C@H](O[C@]6(C(=O)O)C[C@H](O)[C@@H](N)[C@H]([C@H](O)[C@H](O)CO)O6)[C@H]5O)[C@H](O)[C@H]4O)c4ccccc4)O[C@@H]3CO)[C@@H]2O)(C(=O)O)C[C@@H]1O | 3.60 | 3.90 | 4.19 | 4.19 | 3.60 |
